In ChEMBL document CHEMBL3425438, “Investigation of (E)-3-[4-(2-Oxo-3-aryl-chromen-4-yl)oxyphenyl]acrylic Acids as Oral Selective Estrogen Receptor Down-Regulators” (J Med Chem, 2015):
In brackets after ≈: the same amount, converted by molar mass.

How the values were obtained:
[1] = biological target: T1, Estrogen receptor (Homo sapiens, UniProt P03372); assay: Binding affinity to ER alpha (unknown origin) by LanthaScreen TR-FRET competitive binding assay
T1 sequence (P03372 whole entry): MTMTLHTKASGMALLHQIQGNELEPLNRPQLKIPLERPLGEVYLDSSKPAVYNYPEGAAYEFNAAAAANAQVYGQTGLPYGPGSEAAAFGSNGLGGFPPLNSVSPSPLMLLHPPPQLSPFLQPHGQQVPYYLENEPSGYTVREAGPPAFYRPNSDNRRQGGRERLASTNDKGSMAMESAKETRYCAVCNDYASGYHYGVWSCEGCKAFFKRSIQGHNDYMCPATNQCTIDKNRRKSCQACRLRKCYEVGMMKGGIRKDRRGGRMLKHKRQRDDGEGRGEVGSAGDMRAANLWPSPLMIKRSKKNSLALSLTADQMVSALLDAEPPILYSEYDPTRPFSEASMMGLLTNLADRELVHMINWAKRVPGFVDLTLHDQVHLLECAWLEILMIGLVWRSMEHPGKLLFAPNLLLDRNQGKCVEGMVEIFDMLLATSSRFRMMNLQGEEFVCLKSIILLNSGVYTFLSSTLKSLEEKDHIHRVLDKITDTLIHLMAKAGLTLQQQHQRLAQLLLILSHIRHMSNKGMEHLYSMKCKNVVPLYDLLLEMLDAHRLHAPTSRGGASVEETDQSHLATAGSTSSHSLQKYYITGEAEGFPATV
In short: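 LanthaScreen TR-FRET ERα competitive binding; 12-point half-log concentration response; TR-FRET emission ratio read on microplate reader; IC50 reported.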

[2] = biological target: T1, Estrogen receptor; assay: Suppression of ER alpha in human MCF7 cells after 24 hrs by immunostaining analysis; format: cell-based
[3] = Octanol-buffer partition coefficient, log D of the compound at ratio of 1:100 at pH 7.4 by shake-flask method; format: physicochemical
[4] = Thermodynamic solubility of the compound in 0.1 M aqueous phosphate buffer at 25 degC at pH 7.4 after 24 hrs; format: physicochemical; settings: read-out: Therm_solubility
[5] = Free plasma concentration in rat by LC-UV-MS analysis; format: ADME, cell-free
In short: (§1)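 Equilibrium dialysis in plasma of the matching species at 37 °C; free and bound concentrations quantified by LC-UV-MS; reported as % free.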

[6] = biological target: Voltage-gated inwardly rectifying potassium channel KCNH2 (Homo sapiens, UniProt Q12809); assay: Inhibition of hERG channel by electrophysiology; format: toxicity
Sequence of Voltage-gated inwardly rectifying potassium channel KCNH2 (Q12809 whole entry): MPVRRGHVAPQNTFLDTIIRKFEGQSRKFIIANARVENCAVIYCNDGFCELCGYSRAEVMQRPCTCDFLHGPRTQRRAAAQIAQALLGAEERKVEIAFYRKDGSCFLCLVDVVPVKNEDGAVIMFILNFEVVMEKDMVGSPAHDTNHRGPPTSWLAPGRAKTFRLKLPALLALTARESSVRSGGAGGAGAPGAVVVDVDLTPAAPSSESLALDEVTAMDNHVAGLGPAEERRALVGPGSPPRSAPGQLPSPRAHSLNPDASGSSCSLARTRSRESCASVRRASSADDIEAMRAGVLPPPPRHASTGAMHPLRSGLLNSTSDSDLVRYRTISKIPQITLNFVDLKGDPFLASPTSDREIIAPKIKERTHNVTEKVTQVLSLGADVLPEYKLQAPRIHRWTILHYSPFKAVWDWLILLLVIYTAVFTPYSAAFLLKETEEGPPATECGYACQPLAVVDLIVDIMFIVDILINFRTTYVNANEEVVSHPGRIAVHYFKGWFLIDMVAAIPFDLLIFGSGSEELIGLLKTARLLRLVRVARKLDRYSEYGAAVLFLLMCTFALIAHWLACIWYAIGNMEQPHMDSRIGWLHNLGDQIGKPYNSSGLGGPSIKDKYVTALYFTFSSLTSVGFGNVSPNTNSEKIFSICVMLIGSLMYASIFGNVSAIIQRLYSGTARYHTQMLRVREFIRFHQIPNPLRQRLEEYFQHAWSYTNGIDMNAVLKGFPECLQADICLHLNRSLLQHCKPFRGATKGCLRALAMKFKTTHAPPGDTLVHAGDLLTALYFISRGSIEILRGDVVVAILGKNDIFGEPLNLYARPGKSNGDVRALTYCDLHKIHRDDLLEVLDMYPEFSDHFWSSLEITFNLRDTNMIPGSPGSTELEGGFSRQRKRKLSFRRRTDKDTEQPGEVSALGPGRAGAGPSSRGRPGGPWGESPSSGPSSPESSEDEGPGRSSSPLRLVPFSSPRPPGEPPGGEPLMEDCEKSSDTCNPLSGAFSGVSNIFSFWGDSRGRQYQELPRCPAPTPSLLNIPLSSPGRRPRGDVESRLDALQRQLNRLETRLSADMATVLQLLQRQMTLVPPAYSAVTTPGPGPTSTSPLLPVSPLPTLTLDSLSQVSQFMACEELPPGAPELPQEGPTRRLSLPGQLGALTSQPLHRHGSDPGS

[7] = Intrinsic clearance in rat hepatocytes measured per 10^6 cells; format: ADME, cell-based, Hepatocyte; settings: read-out: CLH
[8] = Dissociation constant, pKa of the compound by potentiometric analysis […] phenol; format: physicochemical
In short: (§2)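 pKa (acid and phenol) by potentiometric titration.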

[9] = Intrinsic clearance in human hepatocytes measured per 10^6 cells; format: ADME, cell-based, Hepatocyte; settings: read-out: CLH
[10] = Drug metabolism in rat hepatocytes assessed as formation of glucuronide conjugates by LC-UV-MS analysis; format: ADME, cell-based, Hepatocyte
[11] = Clearance in Alderley Park Han Wistar rat at 0.5 mg/kg, iv; format: ADME, organism-based; set-up: dose 0.5 mg/kg, route intravenous; settings: in vivo
[12] = Oral bioavailability in Alderley Park Han Wistar rat at 1 mg/kg using HPMC/tween suspension; format: ADME, organism-based; settings: in vivo
In short: (§3)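 Fed Han Wistar rats, two per study; oral HPMC/tween suspension at 1, 5 or 50 mg/kg as stated per line; IV reference 0.5 mg/kg in aqueous DMSO/cyclodextrin.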

[13] = Free plasma concentration in human by LC-UV-MS analysis; format: ADME, cell-free; in short: as §1
[14] = Volume of distribution at steady state in Alderley Park Han Wistar rat at 0.5 mg/kg, iv; format: ADME, organism-based; set-up: dose 0.5 mg/kg, route intravenous; settings: in vivo, read-out: Vdss
In short: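 Fed CD-1 mice or Alderley Park Han Wistar rats, two animals per study; IV 0.5 mg/kg as aqueous solution of DMSO and cyclodextrin; clearance and Vss derived.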

[15] = Apparent permeability from apical to basolateral side in human Caco2 cells; format: ADME, cell-based; settings: Caco-2
[16] = Dissociation constant, pKa of the compound by potentiometric analysis; format: physicochemical; in short: as §2
[17] = biological target: T1, Estrogen receptor; assay: Antagonist activity at ER alpha in human MCF7 cells assessed as inhibition of estradiol-induced PR expression treated for 24 hrs after incubation with estradiol for 30 mins by laser scanning imaging cytometer analysis; format: cell-based
[18] = Dissociation constant, pKa of the compound in acidic medium by potentiometric analysis; format: physicochemical; in short: as §2
[19] = Intrinsic clearance in mouse hepatocytes measured per 10^6 cells; format: ADME, cell-based, Hepatocyte; settings: read-out: CLH
[20] = Oral bioavailability in Alderley Park Han Wistar rat at 5 mg/kg using HPMC/tween suspension; format: ADME, organism-based; settings: in vivo; in short: as §3
[21] = Free plasma concentration in mouse by LC-UV-MS analysis; format: ADME, cell-free; in short: as §1
[22] = test system: MCF7; assay: Inhibition of cell proliferation in human MCF7 cells after 7 days by laser scanning imaging cytometer analysis; format: functional, cell-based; settings: MCF7, 168 h
In short: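 MCF-7 cells plated in reduced-serum medium the day before; concentration response for 7 days; cell number by nucleic acid stain, read on laser scanning imaging cytometer; EC50 for decrease in proliferation.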

[23] = biological target: T1, Estrogen receptor; assay: Agonist activity at ER alpha in human MCF7 cells assessed as PR gene expression after 24 hrs by laser scanning imaging cytometer analysis; format: cell-based; settings: read-out: IC50 (the source's name)

Row | Compound | IC50 [1] [nM] | IC50 [2] [nM] | logD [3] | hepatocyte CLint [7] [µL/min/1e6 cells] | hepatocyte CLint [9] [µL/min/1e6 cells] | other results
1 | O=C(O)/C=C/c1ccc(Cc2c(-c3cccc(OC(F)(F)F)c3)c(=O)oc3cc(O)ccc23)cc1 | 5.9 | 1710 | 2.9 | – | – | –
2 | CC/C(=C(\c1ccc(O)cc1)c1ccc(/C=C/C(=O)O)cc1)c1ccccc1 | – | – | – | 12 | – | solubility thermodynamic at 24 h [4]: 200 µM (≈ 74.1 µg/mL); fraction unbound [5]: 0.0009; IC50 [6]: > 100000 nM
3 | Cc1cc(F)ccc1-c1c(Cc2ccc(/C=C/C(=O)O)cc2)c2ccc(O)cc2oc1=O | 3.9 | 117 | 2.1 | 81 | 11 | pKa [8]: 7.7
4 | Cc1c(O)ccc2c(Cc3ccc(/C=C/C(=O)O)cc3)c(-c3ccc(OC(F)(F)F)cc3)c(=O)oc12 | 280 | 5840 | 3.4 | 39 | 20 | pKa [8]: 8.5
5 | O=C(O)/C=C/c1ccc(Cc2c(-c3ccc(Cl)cc3)c(=O)oc3cc(O)ccc23)cc1 | 3.7 | 471 | 2.4 | – | – | –
6 | O=C(O)/C=C/c1ccc(Cc2c(-c3ccc(C(F)(F)F)cc3)c(=O)oc3cc(O)ccc23)cc1 | 4.6 | 531 | 2.6 | – | – | –
7 | Cc1cc(F)ccc1-c1c(Cc2ccc(/C=C/C(=O)O)cc2)c2c(F)cc(O)cc2oc1=O | 1.3 | 55 | 1.6 | 69 | 14 | pKa [8]: 7.2; Drug metabolism [10]: metabolite_detected
8 | Cc1cc(OC(F)(F)F)ccc1-c1c(Cc2ccc(/C=C/C(=O)O)cc2)c2ccc(O)cc2oc1=O | 1 | 7 | 3.1 | – | – | –
9 | Cc1cccc(-c2c(Cc3ccc(/C=C/C(=O)O)cc3)c3ccc(O)cc3oc2=O)c1 | 17 | 3090 | 2.2 | – | – | –
10 | Cc1cc(F)ccc1-c1c(Cc2ccc(/C=C/C(=O)O)cc2)c2ccc(N)cc2oc1=O | – | 1380 | 1.7 | 18 | 10 | –
11 | Cc1cc(F)ccc1-c1c(Oc2ccc(/C=C/C(=O)O)cc2)c2cc(F)c(O)cc2oc1=O | 7.4 | > 3000 | 0.8 | 84 | 28 | pKa [8]: 5.8
12 | Cc1cc(F)ccc1-c1c(-c2ccc(/C=C/C(=O)O)cc2)c2ccc(O)cc2oc1=O | 5.8 | 256 | 2 | – | – | –
13 | CCOc1ccc2c(Oc3ccc(/C=C/C(=O)O)cc3)c(-c3ccc(OC(F)(F)F)cc3C)c(=O)oc2c1 | 50 | 253 | – | 21 | 20 | –
14 | Cc1cc(F)ccc1-c1c(Cc2ccc(/C=C/C(=O)O)cc2)c2ccc(C(F)F)cc2oc1=O | 390 | > 2150 | 2.2 | 16 | < 3 | –
15 | O=C(O)/C=C/c1ccc(Cc2c(-c3ccc(OC(F)(F)F)cc3)c(=O)oc3cc(O)ccc23)cc1 | 1.6 | 52 | 2.8 | 40 | 9 | pKa [8]: 8.7
16 | O=C(O)/C=C/c1ccc(Cc2c(-c3ccc(F)cc3Cl)c(=O)oc3cc(O)ccc23)cc1 | 2.2 | 178 | – | – | – | –

Row | Compound | IC50 [1] [nM] | IC50 [2] [nM] | logD [3] | hepatocyte CLint [7] [µL/min/1e6 cells] | hepatocyte CLint [9] [µL/min/1e6 cells] | other results
17 | COc1ccc(-c2c(Cc3ccc(/C=C/C(=O)O)cc3)c3ccc(O)cc3oc2=O)cc1 | 3.8 | 350 | 1.9 | – | – | –
18 | COc1cccc(-c2c(Cc3ccc(/C=C/C(=O)O)cc3)c3ccc(O)cc3oc2=O)c1 | 41 | 5640 | 1.9 | – | – | –
19 | O=C(O)/C=C/c1ccc(Cc2c(-c3ccc(F)cc3F)c(=O)oc3cc(O)ccc23)cc1 | 3 | 660 | 1.7 | – | – | –
20 | Cc1cc(F)ccc1-c1c(Oc2ccc(/C=C/C(=O)O)cc2)c2ccccc2oc1=O | 72 | 248 | 2 | 27 | 9 | solubility thermodynamic at 24 h [4]: > 1500 µM; clearance [11]: 23 mL/min/kg; fraction unbound [5]: 0.014; bioavailability [12]: 47%; IC50 [6]: > 100000 nM; fraction unbound [13]: 0.005; Vd [14]: 0.47 L/kg; Papp A→B [15]: 47 ×10⁻⁶ cm/s; pKa [16]: 5.3; IC50 [17]: 330 nM
21 | Cc1cc(F)ccc1-c1c(Oc2ccc(/C=C/C(=O)O)cc2)c2ccc(O)c(F)c2oc1=O | 3.2 | 509 | 0.6 | 33 | 11 | pKa [8]: 6.1
22 | Cc1cc(F)ccc1-c1c(Oc2ccc(/C=C/C(=O)O)cc2)c2ccc(O)cc2oc1=O | 0.4 | 21 | 1.6 | 50 | 32 | pKa [18]: 3.9; solubility thermodynamic at 24 h [4]: > 2000 µM; pKa [8]: 7.1; clearance [11]: 35 mL/min/kg; hepatocyte CLint [19]: 68 µL/min/1e6 cells; bioavailability [20]: 5%; fraction unbound [5]: 0.0051; fraction unbound [21]: 0.028; fraction unbound [13]: 0.0025; EC50 [22]: 4.5 nM; Vd [14]: 0.9 L/kg; Papp A→B [15]: 19 ×10⁻⁶ cm/s; IC50 [17]: 27 nM
23 | Cc1cc(OC(F)(F)F)ccc1-c1c(Oc2ccc(/C=C/C(=O)O)cc2)c2ccc(C(F)F)cc2oc1=O | 50 | 506 | 3 | 3 | 11 | –
24 | COc1ccc2c(Cc3ccc(/C=C/C(=O)O)cc3)c(-c3ccc(OC(F)(F)F)cc3)c(=O)oc2c1 | 1100 | 3600 | 3 | 23 | 23 | –
25 | Cc1cc(F)ccc1-c1c(Nc2ccc(/C=C/C(=O)O)cc2)c2ccc(O)cc2oc1=O | 25 | 1450 | 1.3 | – | – | –
26 | COc1cc(F)ccc1-c1c(Cc2ccc(/C=C/C(=O)O)cc2)c2ccc(O)cc2oc1=O | 11 | 2260 | 1.8 | – | – | –
27 | Cc1cc(Cl)ccc1-c1c(Cc2ccc(/C=C/C(=O)O)cc2)c2ccc(O)cc2oc1=O | 1.5 | 30 | – | – | – | –
28 | Cc1cc2c(Cc3ccc(/C=C/C(=O)O)cc3)c(-c3ccc(OC(F)(F)F)cc3)c(=O)oc2cc1O | 10 | 320 | 3.1 | 37 | 17 | pKa [8]: 7.6
29 | O=C(O)/C=C/c1ccc(Cc2c(-c3ccc(OC(F)(F)F)cc3)c(=O)oc3cc(F)ccc23)cc1 | 5800 | 10600 | 2.5 | 4.4 | – | –
30 | Cc1cc(F)ccc1-c1c(N(C)c2ccc(/C=C/C(=O)O)cc2)c2ccc(O)cc2oc1=O | 9.9 | 60 | 2.3 | – | – | –
31 | Cc1cc(OC(F)(F)F)ccc1-c1c(Oc2ccc(/C=C/C(=O)O)cc2)c2ccccc2oc1=O | 15 | 100 | 2.5 | 19 | 7 | solubility thermodynamic at 24 h [4]: > 470 µM; clearance [11]: 15 mL/min/kg; EC50 [23]: > 3100 nM; fraction unbound [5]: 0.0032; bioavailability [12]: 35%; fraction unbound [13]: 0.0016; EC50 [22]: 20 nM; Vd [14]: 1.7 L/kg; Papp A→B [15]: 39 ×10⁻⁶ cm/s; pKa [16]: 3.7; IC50 [17]: 180 nM
32 | O=C(O)/C=C/c1ccc(Cc2c(-c3ccc(OC(F)(F)F)cc3)c(=O)oc3ccccc23)cc1 | 360 | 1300 | 2.8 | 20 | 8 | –
